Assay results gathered from unrelated publications.
Compare with care: the assays were run in different laboratories.
Target: Ephrin type-A receptor 5 (EPHA5, Homo sapiens, UniProt P54756)
Sequence (P54756 675-936, limits assumed, as in one of the studies): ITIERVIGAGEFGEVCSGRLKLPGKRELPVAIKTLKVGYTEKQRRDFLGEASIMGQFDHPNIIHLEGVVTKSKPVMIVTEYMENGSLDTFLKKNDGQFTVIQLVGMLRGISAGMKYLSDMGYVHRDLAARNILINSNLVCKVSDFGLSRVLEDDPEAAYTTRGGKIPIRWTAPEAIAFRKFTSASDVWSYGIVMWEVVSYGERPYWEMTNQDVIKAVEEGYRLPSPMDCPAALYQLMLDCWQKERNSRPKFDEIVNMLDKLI

SMILES	observed	mode	technique	tested at	quantity	result
CC(C)(C)c1nc2c(s1)c1nc(N)ncc1c1ccc(NS(=O)(=O)c3c(F)cccc3F)c(F)c12	enzyme activity	inhibitor	radiometric	1 µM	remaining activity	109%
O=C(Nc1cnn(-c2csc(C(=O)NC3COC3)c2)c1)Nc1c(F)cccc1Cl	enzyme activity	inhibitor		5 µM	remaining activity	95%
Cc1cc(-n2nc(Cc3cc(F)cc(C(F)(F)F)c3)nc2C)ccc1C(N)=O	cell-free assay		competition with immobilised ligand	1 µM	remaining binding	100%
Nc1ncnc2occ(-c3ccc(NC(=O)Nc4cc(C(F)(F)F)ccc4F)cc3)c12	cell-free assay			20 µM	remaining signal	0.05%
CNCc1ccccc1-c1csc([C@H](C)Nc2nc(C)nc3cc(OC)c(OC)cc23)c1	cell-free assay		competition with immobilised ligand	1 µM	remaining binding	100%
CC(C)(O)[C@H]1CC[C@H](Nc2ccc3ncc(-c4cccc(C(F)(F)F)c4)n3n2)CC1	enzyme activity	inhibitor		1 µM	remaining activity	101%
O=c1nc(-c2ccccn2)sc2ccccc12	cell-free assay		competition with immobilised ligand	1 µM	remaining binding	94%
COc1cc2c(N3CCN(C(=O)Nc4ccc(OC(C)C)cc4)CC3)ncnc2cc1OCCCN1CCCCC1	cell-free assay			0.5 µM	remaining signal	104%
CS(=O)(=O)NCC[C@H](NC(=O)c1cncc2c1cnn2-c1ccc(F)cc1)c1ccnc(S(C)(=O)=O)c1	cell-free assay		competition with immobilised ligand	1 µM	remaining binding	100%
COc1cc(-c2cc(-c3ccc(N4CCNCC4)cc3)cnc2C)cc(OC)c1OC	enzyme activity	inhibitor		1 µM	inhibition	4%
CCN(CC)CCNC(=O)c1c(C)[nH]c(/C=C2\C(=O)Nc3ccc(F)cc32)c1C	enzyme activity	inhibitor		10 µM	inhibition	58%
COc1cc(Cl)c(C(=O)N[C@@H](CN[C@H]2CC[C@@H](N)CC2)Cc2ccc(C#N)cc2)cc1-c1ccc(CN[C@H](C)c2ccc(C)cc2)o1	enzyme activity	inhibitor		1 µM	remaining activity	90%
Cc1cc(NC(=O)c2cccc3cc(-c4cccc5[nH]nc(N)c45)ccc23)ccc1F	enzyme activity	inhibitor		0.1 µM	activity vs control	99%
Cn1cc(Cl)c2c(Oc3c(F)cc(Nc4cc(Cl)nc(N)n4)cc3F)ccnc21	cell-free assay		competition with immobilised ligand	0.1 µM	remaining binding	100%
COc1cc2ncnc(Nc3ccc(Oc4ccccc4)cc3C)c2cc1OC	enzyme activity	inhibitor		1 µM	inhibition	5%
N#CCCc1ccc2c(c1)-c1[nH]c3ccc([N+](=O)[O-])cc3c1CC(=O)N2	cell-free assay			0.5 µM	remaining signal	88.5%
CNC(=O)c1cc(Oc2ccc(NC(=O)Nc3ccc(Cl)c(C(F)(F)F)c3)cc2)ccn1	enzyme activity	inhibitor		0.3 µM	inhibition	32%
C[C@@H]1CN(c2cc(-c3nn(C)c4ccc(OC5(C)CC5)cc34)ncn2)C[C@H](C)O1	cell-free assay		competition with immobilised ligand	1 µM	remaining binding	100%
Cc1ccc(NC(=O)c2ccc(C)c(C(F)(F)F)c2)cc1C#Cc1nn(C2CCC(O)CC2)c2ncnc(N)c12 (stereo not shown)	cell-free assay			10 µM	remaining signal	-1%
FC(F)(F)c1ccc2c(c1)nc(-c1cccnc1)n2C1CC1	cell-free assay		competition with immobilised ligand	1 µM	remaining binding	96%
O=C1Nc2ccc(Cl)cc2C1=Cc1cc(Cl)c(O)c(Cl)c1	cell-free assay			0.5 µM	remaining signal	99.4%
Cc1ccc(Nc2nccc(N(C)c3ccc4c(C)n(C)nc4c3)n2)cc1S(N)(=O)=O	enzyme activity	inhibitor		10 µM	inhibition	70%
CNC(=O)c1cc2c(Oc3ccc(NC(=O)C4(C(=O)Nc5ccc(F)cc5)CC4)cc3)ccnc2cc1OC	enzyme activity	inhibitor	radiometric	1 µM	inhibition	96%
O=C(Nc1cnn(-c2csc(C(=O)NC3COC3)c2)c1)Nc1ccccc1Cl	enzyme activity	inhibitor		5 µM	remaining activity	96.9%
O=C(Nc1ccc(Oc2ccc(F)cc2)cc1)N1CCc2ncccc2[C@H]1c1ccc(F)cc1	cell-free assay		competition with immobilised ligand	1 µM	remaining binding	100%
